Test results: paper PMC9398548 (European journal of pharmaceutical sciences : official …, 2020)

Key:
[1] = test system: CEM cells; experiment: Apoptosis induction by flow cytometry; format: cell-based; details: IC50 concentration, 24 h
Procedure, shortened: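 CEM cells seeded in 24-well plates and held overnight at 37 °C under CO2. Medium was then replaced, and cells were exposed to the test compound for 24 h; untreated cells served as the negative control. Cells were washed in PBS, pelleted at 500 xg and 4 °C, resuspended in ice-cold binding buffer, and stained with annexin V-FITC plus PI for 15 min on ice in the dark. Analysed by flow cytometry, in triplicate.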

[2] = test system: white blood cells (WBCs); experiment: MTT assay on non-transformed white blood cells; format: cell-based, human; details: 48 h treatment with 100 μM
Procedure, shortened: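 WBCs from a healthy adult volunteer were isolated by HiSep centrifugation at 400 xg for 30 min, followed by repeated RBC lysis and PBS washes. Cells were held at 37 °C under 5% CO2 overnight in 96-well plates. Test compound was applied at 2.5–100 μM for 48 h. After two PBS washes, MTT was added for 4 h at 37 °C; formazan was dissolved in DMSO and absorbance read at 570 nm.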

[3] = molecular target: T1, GLUT1 (Homo sapiens, UniProt P11166); format: cell-based
T1 sequence (P11166 1-492): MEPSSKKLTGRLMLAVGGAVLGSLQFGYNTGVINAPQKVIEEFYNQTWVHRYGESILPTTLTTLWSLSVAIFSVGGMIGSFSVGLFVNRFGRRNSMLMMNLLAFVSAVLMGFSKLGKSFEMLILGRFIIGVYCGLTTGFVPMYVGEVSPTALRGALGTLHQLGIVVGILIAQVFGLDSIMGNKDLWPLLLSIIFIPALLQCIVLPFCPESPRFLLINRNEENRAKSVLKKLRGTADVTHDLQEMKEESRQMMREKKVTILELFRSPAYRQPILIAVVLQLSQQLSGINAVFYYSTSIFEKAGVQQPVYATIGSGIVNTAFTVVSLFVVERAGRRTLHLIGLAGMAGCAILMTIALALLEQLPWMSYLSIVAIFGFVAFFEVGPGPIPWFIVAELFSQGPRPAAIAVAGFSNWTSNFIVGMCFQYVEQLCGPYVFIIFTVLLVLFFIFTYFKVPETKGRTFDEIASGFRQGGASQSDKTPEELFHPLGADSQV
Procedure, shortened: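 VW4000fgy1 hxt0 yeast carrying human GLUT1 were grown at 30 °C: first in SC-uracil/2% maltose for 2–3 days, then 1–2 days in SC-uracil/2% glucose from OD600 ~0.5. Cells were resuspended in PBS pH 7.4 at OD600 ~10 and given 5 mM C14-glucose for 10 min. Uptake was quenched with ice-cold buffer pH 5.5, filtered, and counted. Controls: 1% DMSO and 200 μM phloretin.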

[4] = test system: CEM cells; experiment: Cell cycle analysis by flow cytometry; format: cell-based; details: IC50 concentration, 24 h
Procedure, shortened: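 Cells were seeded in 24-well plates overnight, then given fresh medium and exposed to the test compound for 24 h beside an untreated control. After a PBS wash, cells were fixed in ice-cold 70% ethanol on ice for 2 h, then washed again. They were stained with PI for 15 min at 37 °C and analysed by flow cytometry within 30 min, in triplicate.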

[5] = test system: CEM cells; experiment: MTT cytotoxicity assay in CEM cells; format: cell-based; details: read-out: CEM- IC50, 48 h, Mean±SD, n=3
Procedure, shortened: (§1)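 Cells were grown in suspension in RPMI 1640 with 10% FBS and penicillin/streptomycin/amphotericin B at 37 °C under 5% CO2. They were seeded at ~5×10^3 cells/well, kept overnight, then exposed to test compounds diluted in DMSO for 48 h. Cells were pelleted (300 g, 4 °C, 5 min) and washed twice in phosphate buffer. MTT (5 mg/ml stock) was added for 4 h at 37 °C, formazan dissolved in DMSO, and A570 read. Triplicate; IC50 given as mean±SD.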

[6] = test system: K562 cells; experiment: MTT cytotoxicity assay in K562 cells; format: cell-based; details: read-out: K562- IC50; MTT, 48 h, Mean±SD, n=3
Procedure, shortened: as §1

[7] = molecular target: T2, GLUT4 (Homo sapiens, UniProt P14672); format: cell-based
T2 sequence (P14672 1-509): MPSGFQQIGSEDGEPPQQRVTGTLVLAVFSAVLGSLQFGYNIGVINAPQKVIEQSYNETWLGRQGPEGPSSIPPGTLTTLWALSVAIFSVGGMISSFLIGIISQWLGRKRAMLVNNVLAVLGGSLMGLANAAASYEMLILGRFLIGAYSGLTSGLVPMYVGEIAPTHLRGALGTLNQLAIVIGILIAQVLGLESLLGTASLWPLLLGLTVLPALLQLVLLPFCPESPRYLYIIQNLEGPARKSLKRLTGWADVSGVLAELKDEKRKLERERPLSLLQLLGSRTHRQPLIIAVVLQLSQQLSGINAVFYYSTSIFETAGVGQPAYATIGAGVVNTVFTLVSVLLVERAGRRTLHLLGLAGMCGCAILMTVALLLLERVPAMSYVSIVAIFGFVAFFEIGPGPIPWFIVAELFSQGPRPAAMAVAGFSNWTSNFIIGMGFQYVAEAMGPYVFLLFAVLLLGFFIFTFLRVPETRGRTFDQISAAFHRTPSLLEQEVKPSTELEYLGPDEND
Procedure, shortened: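 VW4000fgy1erg4 hxt0 yeast expressing human GLUT4 were cultured at 30 °C, first in SC-uracil/1% maltose and then in SC-uracil/0.2% glucose from OD600 ~0.5. Cells in PBS pH 7.4 (OD600 ~10) were fed 5 mM C14-glucose for 10 min. The reaction was quenched in ice-cold buffer pH 5.5, then filtered and scintillation-counted. Vehicle control was 1% DMSO; 200 μM phloretin served as positive control.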

[8] = test system: GLUT5; format: cell-based, human
Procedure, shortened: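 Uses hexose-transporter-null VW4000 yeast expressing human GLUT5, cultured at 30 °C and 180 rpm. Cells were grown one day in YEP/2% maltose with G418, then 1–2 days in YEP/2% fructose starting from OD600 ~0.5. Washed cells in PBS pH 7.4 (OD600 ~10) took up 10 mM C14-fructose for 10 min. Uptake was stopped with ice-cold KPi/LiCl quench buffer pH 5.5, then filtered and scintillation-counted. Controls were 1% DMSO and 100 μM MSNBA. Screening was at 100 μM; three independent measurements.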

[9] = primary screen, 100 μM compound

O=C(CN1C(=O)SC(=Cc2ccc(Cl)cc2)C1=O)Nc1ccc(Cl)cc1C(F)(F)F [Compound G5, 2-[5-(4-Chlorobenzylidene)-2,4-dioxothiazolidin-3-yl]-N-(4-chloro-2-trifluromethylphenyl) acetamide]
percentage of cells in early apoptotic phase [1]: 1.30% | percentage of cells in late apoptotic phase [1]: 59.22% | percentage of live cells [1]: 25.58% | percentage of necrotic cell population [1]: 13.90% | viable WBC cells [2]: More than 66% | decrease of relative transport activity of GLUT1 [3, 9]: > 50% | IC50 ([3]; read-out: GLUT1 IC50, hxt0 yeast cells expressing GLUT1, 5 mM C14-glucose, 10 minutes): 5.4 ± 1.3 µM | percentage of cells arrested in G0-G1 phase [4]: 52.0% | percentage of cells arrested in the G2-M phase [4]: 22.1% | IC50 [5]: 13.5 ± 3.88 µM | IC50 [6]: 34.9 ± 1.07 µM | decrease of relative transport activity of GLUT4 [7, 9]: > 50% | IC50 ([7]; read-out: GLUT4 IC50, hxt0 yeast cells expressing GLUT4, 5 mM C14-glucose, 10 minutes): 9.5 ± 2.8 µM | decrease of relative transport activity of GLUT5 [8, 9]: > 50% | IC50 ([8]; read-out: GLUT5 IC50, hxt0 yeast cells expressing GLUT5, 10 mM C14-fructose, 10 minutes): 34.5 ± 2.4 µM
